Measured values from paper PMC3063487 (Bioconjugate chemistry, 2011).
Several values for one entry are separate records, joined by “and”; a condition that tells them apart may be missing. Equal values may be shown once. Entries after “also recorded” stand apart in the source; their conditions may differ.

Columns and labels:
[1] = system: human B cells; experiment: Human B cell proliferation; assay type: cell-based; details: human PBMC, four days
How it was run: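 Human PBMC from blood-bank buffy coats, from three donors. Cells were labelled with 10 μM CFSE in saline for 10 min, washed, then exposed to 1 or 10 μM test compound for four days. Cells were surface-stained for CD19. Proliferation of the CD19-gated B cells was scored by flow cytometry as CFSE dilution. Representative of two independent experiments.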

[2] = Pharmacokinetic; assay type: in vivo, mouse (C57BL/6); details: for AUC: C57BL/6, mouse, iv, 500 nmol
[3] = system: NFκB-bla Raw 264.7 cells; experiment: In vitro NFkB activation using NFκB-bla Raw 264.7 cells; assay type: cell-based, murine; details: Mus musculus, RAW264.7, 16 h; for EC50: read-out: EC50 NFkB-RAW; for maximal fold induction: read-out: Imax NFkB-RAW (RR)
How it was run: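 NFκB-bla RAW 264.7 cells at 5×10^4 per well in OptiMEM with 0.5% dialyzed FBS, 0.1 mM non-essential amino acids, 1 mM pyruvate, 10 mM HEPES pH 7.3 and penicillin/streptomycin. Test compound came from 10 or 50 mM DMSO stocks, was serially diluted in DMSO, then in medium.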

[4] = system: murine primary BMDM; experiment: In vitro cytokine induction in bone marrow derived macrophages; assay type: cell-based, mouse (C57BL/6); details: for EC50: Mus musculus, BMDM, 18 h, read-out: EC50 BMDM; for Imax BMDM (IL-6 ng/ml): maximum level of IL-6 induction, 18 hours
How it was run: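 Bone marrow-derived macrophages from C57BL/6 mice at 5×10^4 cells per well. Cells were given serially diluted test compound, from 50–100 mM DMSO stocks, for 18 h at 37°C, 5% CO2. Supernatant IL-6 was measured by ELISA, detection limit 15 pg/mL. Curves were fitted by nonlinear regression to give EC50 and maximal IL-6 induction. Representative of two independent experiments.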

[5] = Solubility study in deionized water; details: for Water Solubility: saturated solution in deionized water, osmometer
[6] = system: C57BL/6 mice; experiment: Pharmacodynamic; assay type: in vivo, mouse (C57BL/6); details: 200 nmol i.v., all time points analyzed
How it was run: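 Female C57BL/6 mice, 5 per group, received 200 nmol test compound intravenously. Sera were collected 2, 4, 6, 24 and 48 h after injection and held at −20°C. IL-6 and TNF-α were measured by Luminex bead assay, with detection limits of 5 and 10 pg/mL. Means ± SEM of five mice were compared with vehicle and unconjugated ligand by one-way ANOVA with Bonferroni post hoc test.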

[7] = Protein binding assay; assay type: in vitro ADME; details: bovine, dialyzed fetal bovine serum
[8] = system: dialyzed serum proteins; experiment: Protein binding assay; assay type: in vitro ADME; details: rapid equilibrium dialysis, dialyzed fetal bovine serum, UV 282 nm
[9] = system: human PBMC; experiment: Cytokine induction by human PBMC; assay type: cell-based; details: 1 or 10 μM, 18 hours

SMILES | AUC ([2]; serum) | EC50 [3] | EC50 [4] | Water Solubility [5] | fraction unbound [7] | AUC ([2]; in vivo) | Water solubility (in words) ([5]; deionized water) | Protein Binding (%) [8] | B cell proliferation ([1]; 1 and 10 μM, three donors) | maximal fold induction [3] | Imax BMDM (IL-6 ng/ml) [4] | Serum cytokine levels (IL-6, TNF-α) compared to 1V136 [6] | B cell proliferation ([1]; 1 μM) | Cytokine induction (IL-6, TNF-α) in human PBMC (in words) [9] | Maximum serum concentration compared to 1V136 ([2]; C57BL/6 mice, i.v. 500 nmol)
COCCOc1nc(N)c2nc(O)n(Cc3ccc(C(=O)NCCOCCOCCOCCOCCOCCOCCn4cc(CCC(=O)O)nn4)cc3)c2n1 [Compound 1b, 3-(1-(1-(4-((6-amino-8-hydroxy-2-(2-methoxyethoxy)-9H-purin-9-yl)methyl)phenyl)-1-oxo-5,8,11,14,17,20-hexaoxa-2-azadocosan-22-yl)-1H-1,2,3-triazol-4-yl)propanoic acid] | 5.93 µM·h | 4.99 ± 0.7 µM | 10.6 ± 1.74 µM | 240 mOsm/kg and 240 ± 10 mOsm/kg | – | – | – | – | minimally induced proliferation; also recorded: undetectable | 3.04 ± 0.23 | 2.46 ± 0.36 ng/mL | significantly less cytokine levels; also recorded: minimum induction of proinflammatory cytokines | – | – | –
COCCOc1nc(N)c2nc(O)n(Cc3ccccc3)c2n1 [Compound 1V136, 9-benzyl-8-hydroxy-2-(2-methoxyethoxy) adenine, reference compound] | – | 0.08 ± 0.01 µM | 0.36 ± 0.09 µM | – | 0.332 | 1.62 µM·h | highly insoluble in aqueous solution | – | – | 3.56 ± 0.38 | 3.32 ± 0.54 ng/mL | – | induced strong B cell proliferation | – | –
COCCOc1nc(N)c2nc(O)n(Cc3ccc(C(=O)NCCOCCOCCOCCOCCOCCOCCN)cc3)c2n1 [Compound 1c, 4-((6-amino-8-hydroxy-2-(2-methoxyethoxy)-9H-purin-9-yl)methyl)-N-(20-amino-3,6,9,12,15,18-hexaoxaicosyl)benzamide] | – | 1.19 ± 0.2 µM | 3.9 ± 1.06 µM | – | – | – | – | 51.3 ±6.4% | – | 3.27 ± 0.39 | 5.19 ± 1.96 ng/mL | significantly less cytokine levels; also recorded: minimum induction of proinflammatory cytokines | – | higher potencies than the corresponding compounds with carboxyl-terminals | –
COCCOc1nc(N)c2[nH]c(=O)n(Cc3ccc(C(=O)O)cc3)c2n1 [Compound 1V209, 4-{[6-Amino-2-(2-methoxyethoxy)-8-oxo-7H-purin-9(8H)-yl]methyl}benzoic Acid] | – | – | – | 35 ±1 mOsm/kg | – | – | – | – | – | – | – | – | – | – | –
COCCOc1nc(N)c2nc(O)n(Cc3ccc(C(=O)NCCOCCOCCOCCOCCOCCOCCOCCOCCOCCOCCOCCOCCOCCOCCOCCOCCOCCOCCOCCN)cc3)c2n1 [Compound 3, 4-((6-amino-8-hydroxy-2-(2-methoxyethoxy)-9H-purin-9-yl)methyl)-N-(59-amino-3,6,9,12,15,18,21,24,27,30,33,36,39,42,45,48,51,54,57-nonadecaoxanonapentacontyl)benzamide] | 41.4 µM·h | 0.9 ± 0.29 µM | 1.79 ± 0.77 µM | – | – | – | – | 79.5 ± 1.35% | induced B cell proliferation only at 10 μM | 3.58 ± 0.58 | 4.10 ± 1.33 ng/mL | – | – | – | significantly higher maximum serum concentrations

Further lines, with some results ahead:

AUC ([2]; serum) | EC50 [3] | EC50 [4] | Water Solubility [5] | fraction unbound [7] | AUC ([2]; in vivo) | Water solubility (in words) ([5]; deionized water) | Protein Binding (%) [8] | SMILES | B cell proliferation ([1]; 1 and 10 μM, three donors) | maximal fold induction [3] | Imax BMDM (IL-6 ng/ml) [4] | Serum cytokine levels (IL-6, TNF-α) compared to 1V136 [6] | B cell proliferation ([1]; 1 μM) | Cytokine induction (IL-6, TNF-α) in human PBMC (in words) [9] | Maximum serum concentration compared to 1V136 ([2]; C57BL/6 mice, i.v. 500 nmol)
– | 2.67 ± 0.75 µM | 4.42 ± 1.18 µM | – | – | – | – | – | COCCOc1nc(N)c2nc(O)n(Cc3ccc(C(=O)NCCOCCOCCOCCOCCOCCOCCOCCOCCOCCOCCn4cc(CCC(=O)O)nn4)cc3)c2n1 [Compound 2b, 3-(1-(1-(4-((6-amino-8-hydroxy-2-(2-methoxyethoxy)-9H-purin-9-yl)methyl)phenyl)-1-oxo-5,8,11,14,17,20,23,26,29,32-decaoxa-2-azatetratriacontan-34-yl)-1H-1,2,3-triazol-4-yl)propanoic acid] | minimally induced proliferation; also recorded: undetectable | 3.15 ± 0.23 | 2.79 ± 0.47 ng/mL | significantly less cytokine levels; also recorded: minimum induction of proinflammatory cytokines | – | – | –
– | 5.91 ± 1.33 µM | 6.93 ± 3.54 µM | – | – | – | – | – | COCCOc1nc(N)c2nc(O)n(Cc3ccc(C(=O)NCCOCCOCCOCCOCCOCCOCCOCCOCCOCCOCCN=[N+]=[N-])cc3)c2n1 [Compound 2a, 4-((6-amino-8-hydroxy-2-(2-methoxyethoxy)-9H-purin-9-yl)methyl)-N-(32-azido-3,6,9,12,15,18,21,24,27,30-decaoxadotriacontyl)benzamide] | – | 3.55 ± 0.14 | 2.72 ± 0.34 ng/mL | minimum induction of proinflammatory cytokines | – | – | –
– | 1.16 ± 0.39 µM | 2.24 ± 0.33 µM | – | – | – | – | 57.6 ± 1.2% | COCCOc1nc(N)c2nc(O)n(Cc3ccc(C(=O)NCCOCCOCCOCCOCCOCCOCCOCCOCCOCCOCCN)cc3)c2n1 [Compound 2c, 4-((6-amino-8-hydroxy-2-(2-methoxyethoxy)-9H-purin-9-yl)methyl)-N-(32-amino-3,6,9,12,15,18,21,24,27,30-decaoxadotriacontyl)benzamide] | – | 3.23 ± 0.27 | 2.89 ± 0.49 ng/mL | minimum induction of proinflammatory cytokines | – | higher potencies than the corresponding compounds with carboxyl-terminals | –
– | 4.13 ± 0.97 µM | 8.18 ± 1.91 µM | – | – | – | – | – | COCCOc1nc(N)c2nc(O)n(Cc3ccc(C(=O)NCCOCCOCCOCCOCCOCCOCCN=[N+]=[N-])cc3)c2n1 [Compound 1a, 4-((6-amino-8-hydroxy-2-(2-methoxyethoxy)-9H-purin-9-yl)methyl)-N-(20-azido-3,6,9,12,15,18-hexaoxaicosyl)benzamide] | – | 2.9 ± 0.06 | 2.60 ± 0.49 ng/mL | minimum induction of proinflammatory cytokines | – | – | –
